# Source: PubChem BioAssay
# Only some compounds are listed: those with a hit (about 3.5% of all), similar ones and a draw of the others.
# MrgX1 PAM: allosterically activates human MrgX1 receptor signaling; B-score at 10 µM; MrgX1-HEK293, Fluo-4 calcium flux, FDSS; stronger effect = higher value; AID 588675; 310,000 compounds, 0.63% hits;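 active means plate-corrected calcium response at least 3 library SD above typical, normal starting fluorescence, not activating the receptor alone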;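 further: compound read alongside a low EC10 to EC30 dose of BAM8-22 agonist; peak minus trough fluorescence over baseline measured at the second addition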
# Target sequence (Q96LB2 whole entry, looked up): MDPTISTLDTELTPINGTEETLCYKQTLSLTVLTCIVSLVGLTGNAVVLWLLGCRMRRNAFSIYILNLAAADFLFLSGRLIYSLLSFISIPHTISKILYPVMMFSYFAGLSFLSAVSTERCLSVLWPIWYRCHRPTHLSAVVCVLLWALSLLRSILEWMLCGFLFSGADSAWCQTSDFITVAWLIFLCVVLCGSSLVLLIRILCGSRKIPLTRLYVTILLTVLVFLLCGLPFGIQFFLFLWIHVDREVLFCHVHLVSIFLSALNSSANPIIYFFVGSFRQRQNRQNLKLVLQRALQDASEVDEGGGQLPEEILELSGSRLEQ
# MrgX1 ag: agonists of human MrgX1 receptor; MrgX1-HEK293 cells, Fluo-4 calcium fluorescence, agonist mode; stronger effect = higher value; B-score at 10 µM; 310,000 compounds, 0.44% hits; Q96LB2; AID 588627;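 active means calcium response B-score plate-corrected fluorescence ratio at least 3 library SD, with starting fluorescence B-score inside 5 SD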
#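 Material: MrgX1-expressing HEK293 cells / Dosing: compound as first of three additions / Incubation: overnight seeding, then 1 h dark dye loading / Signal: Fluo-4 NW calcium fluorescence / Evaluation: B-scored fluorescence response ratio / Benchmarks: positive and negative control wells on each plate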
# RGS4 pot: RGS4 potentiation or activation | HEK293 M3R/inducible RGS4, carbachol calcium flux Fluo4; stronger effect = lower value | AID 463111 | 310,000 compounds, 0.92% hits | B-score at 10 µM;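 active means B-score of the integrated calcium signal more than 4 SD below the library mean, with starting fluorescence not abnormally high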;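 further: negative B-score means reduced calcium response which marks RGS4 activation or potentiation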
#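 Material: Inducible-RGS4 HEK293 cells carrying M3 receptor; also added: carbachol at ECmax as muscarinic agonist stimulus; incubation: compound preincubation 20 min at room temperature before agonist; signal: Fluo4-AM (2 µM) calcium-flux fluorescence, kinetic read; measure: integrated calcium ratio converted to B score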
# RGS4 inh: human RGS4 inhibition | P49798 | 310,000 compounds, 0.45% hits | HEK293 M3R/RGS4 inducible, Fluo-4 calcium flux; stronger effect = higher value; triggered by carbachol at its EC20 | B-score at 10 µM | AID 463165;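 active means B-score, a plate-corrected calcium signal, over three deviations above library mean, with baseline fluorescence within five deviations of library mean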;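 further: RGS4 expression induced by doxycycline in cells with stable M3 receptor; B-score is computed from the integrated fluorescence ratio over baseline after carbachol; higher B-score means a larger calcium signal and so more RGS4 inhibition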
# Target sequence (P49798 whole entry, looked up): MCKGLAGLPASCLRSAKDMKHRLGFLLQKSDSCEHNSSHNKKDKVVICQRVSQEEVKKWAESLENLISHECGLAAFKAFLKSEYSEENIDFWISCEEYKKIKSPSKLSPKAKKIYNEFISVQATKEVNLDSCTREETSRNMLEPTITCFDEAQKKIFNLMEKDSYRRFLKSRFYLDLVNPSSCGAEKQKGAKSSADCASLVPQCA
# MrgX1 antagonist: antagonists of human MrgX1 receptor; B-score at 10 µM; 310,000 compounds, 1.3% hits; AID 588676; MRGX1-HEK293 calcium flux, Fluo-4, BAM8-22 antagonism; stronger effect = lower value;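 active means calcium-response B-score plate-corrected more than 3 library SD below zero, starting fluorescence within 5 deviations, no agonist response on first addition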;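 further: peak minus trough fluorescence over baseline after final BAM8-22 challenge near maximal dose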
# MrgX1 ant reconf: reconfirmed antagonist of human MrgX1 receptor signaling; MrgX1-HEK293, BAM8-22 calcium flux, Fluo-4; stronger effect = lower value; shares compounds with MrgX1 antagonist; 2,300 compounds, 19% hits; AID 602420; remaining BAM8-22 calcium response % of control (stronger effect = lower value), % at 10 µM;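 active means remaining agonist calcium response no higher than 100% minus 3 SD of agonist-only control wells, with starting fluorescence near control levels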;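 further: agonist BAM8-22 given at a near maximal EC90 to ECmax level; peak minus minimum fluorescence divided by baseline after agonist addition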
# HEK293 Ca flux: counter-screen for MrgX1 antagonists: effect in parental HEK293 cells; shares compounds with MrgX1 antagonist; Fluo-4 calcium fluorescence, FDSS; fluorescence ratio F(max-min)/F0 at 10 µM; 4,000 compounds, 2% hits;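 active means duplicate-averaged calcium fluorescence ratio at least three times the standard deviation of buffer wells, a nonspecific response in parental cells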
# HEK293 Ca counter: MrgX1 allosteric activator counter-screen hit in parental HEK293 cells; shares compounds with MrgX1 antagonist; parental HEK293 calcium flux, Fluo-4 fluorescence ratio; stronger effect = higher value; fluorescence ratio F(max-min)/F0 at 10 µM; 4,000 compounds, 0.4% hits;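 active means calcium fluorescence ratio, averaged over duplicates, at least 3 SD of the buffer-well ratio, meaning a nonspecific response in receptor-free cells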;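 further: untransfected parental HEK293 lacking MrgX1 used as counterscreen for MrgX1 allosteric activators; fluorescence change taken during the second addition on a kinetic imager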
# HEK293 Ca cntr2: MrgX1 activator counter-screen hit in parental HEK293 cells; AID 624115; 4,000 compounds, 8.7% hits; fluorescence ratio F(max-min)/F0 at 10 µM; shares compounds with MrgX1 antagonist; Fluo-4 calcium fluorescence (FDSS); stronger effect = higher value;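 active means calcium fluorescence ratio at least three times the spread of buffer wells, meaning a non-specific response in parental cells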
# The depositor's hits bear a star; i = inactive; . = no result shown.
SMILES,MrgX1 PAM,MrgX1 ag,RGS4 pot,RGS4 inh,MrgX1 antagonist,MrgX1 ant reconf,HEK293 Ca flux,HEK293 Ca counter,HEK293 Ca cntr2
O=C1c2ccccc2C(=O)N1CC(O)CN1CCOCC1 (stereo not given),i,i,i,i,-5.2*,i,i,i,i
COc1ccc(/C=C(\C#N)c2nc3ccccc3[nH]2)cc1O,.,.,i,i,.,.,.,.,.
CC(C)CC(=O)Nc1ccccc1N1CCOCC1,i,i,i,i,-4.6*,i,i,48*,i
COc1cccc(N2CCN(C3CC(=O)N(c4ccc(F)c(Cl)c4)C3=O)CC2)c1 (stereo not given),i,i,i,i,i,.,.,.,.
Cc1cccc(C)c1OC(=O)CN(c1ccc(Cl)cc1)S(C)(=O)=O,i,i,i,i,-7.1*,i,i,i,i
Cn1c(=O)c2nc(NCc3ccccc3)cnc2n(C)c1=O,i,i,i,i,i,.,.,.,.
CC(=O)C1C(c2ccc(F)cc2)c2c(noc2C)CC1(C)O (stereo not given),i,i,i,i,i,.,.,.,.
COc1cc(-c2nnn(CC#N)n2)ccc1OCc1ccccc1,i,i,i,i,-4.7*,i,i,i,i
COc1cc(NC(=O)CSc2ncnc3sc4c(c23)CCC(C)C4)c(C(=O)O)cc1OC (stereo not given),i,i,i,i,i,.,.,.,.
CS(=O)(=O)N1CCC(C(=O)NCc2ccc(Cl)cc2Cl)CC1,i,i,i,i,i,.,.,.,.
Cc1ccc(C(=O)Nc2nnc(S(=O)(=O)N3CCCCCC3)s2)cc1,i,i,i,i,i,.,.,.,.
COc1ccccc1N1CCSC1C(N)=O (stereo not given),i,i,i,i,-7.1*,i,i,i,i
CC(C)NC(=O)CC1Nc2c3ccccc3nc(=S)n2C1=O (stereo not given),i,i,i,i,-5.3*,i,i,i,i
CCN(C(=O)CSc1nc2ccccc2o1)C1CCS(=O)(=O)C1 (stereo not given),i,i,i,i,-4.7*,i,i,i,i
CCCCCN1CC(=O)N2Cc3[nH]c4ccccc4c3C[C@H]2C1=O,i,i,i,i,-19*,i,i,i,i
CCOC(=O)N1CCN(C(=O)c2c[nH]c3ccc(S(=O)(=O)N(C)c4ccc(OCC)cc4)cc3c2=O)CC1,i,i,i,i,i,.,.,.,.
CCc1n[nH]c(=S)n1/N=C/c1cc(Br)c(OC)cc1OC,i,i,i,i,i,.,.,.,.
CCCCc1n[nH]c(=S)n1Cc1ccc(Cl)cc1,i,i,i,i,-5.7*,i,i,i,i
COc1ccccc1/C=C/CN1CCCC(CCC(=O)NCc2ccccc2F)C1 (stereo not given),i,i,i,i,i,.,.,.,.
CC1CC2(NC(=O)NC2=O)C(C)CN1C (stereo not given),i,i,i,i,i,.,.,.,.
Cc1ccccc1OCC(=O)Nc1ccc2c(c1)OCO2,i,i,i,i,-4.5*,84%*,i,i,i
